Results as given in paper PMC4167792 (Analytical biochemistry, 2013).
Where “and” joins values, the source holds several entries; their conditions need not be identical. Identical values can stand only once.

What was measured:
[1] = tested on: quercetin binding site of SIRT6; experiment: Frontal displacement chromatography of quercetin on the SIRT6-OT column; design: species or system chicken; conditions: 10 μM polyphenol in mobile phase in the presence of 5 μM quercetin
How it was run: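 Full-length chicken SIRT6, expressed in E. coli as a GST fusion, thrombin-cleaved and purified by size exclusion. Coupled inside an open tubular capillary (30 cm × 100 μm i.d.) with EDC/Sulfo-NHS in 100 mM MES pH 5.5, 18 h at 4°C. Frontal runs at room temperature, 0.05 mL min^-1, in 10 mM ammonium acetate pH 7.4:methanol (90:10) with 0.2 mM NAD⁺. ESI-MS detection; retention-volume shift recorded.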

SIRT6 protein = SIRT6 protein (Gallus gallus, UniProt A0A8V1A309); experiment: Frontal affinity chromatography on the SIRT6-OT column; assay type: binding, chicken; conditions: for Kd: SIRT6-OT column, ammonium acetate 10 mM pH 7.4:methanol 90:10, 0.2 mM NAD+, non-linear regression
SIRT6 = experiment: Histone deacetylation assay by mass spectrometry on SIRT6-coated magnetic beads; assay type: biochemical, chicken; conditions: 10 μM of each compound, H3K9Ac peptide, 0.2 mM NAD+, 4 h at 37°C
How it was run: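 SIRT6 was coupled by its C-terminus to amine-terminated magnetic beads (1 μm). Beads were incubated in 50 μL of 50 mM Tris-HCl pH 8.0, 150 mM NaCl, 1 mM DTT with 5 μg of H3K9Ac peptide (residues 1–21). p-Aminohippuric acid was added as internal standard. The supernatant, taken after magnetic separation, was run on C18 LC-ESI-MS, positive-ion SIM at m/z 922.4 (acetylated) and 908.4 (deacetylated).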

SMILES	displacement of quercetin (change in retention) [1]	Kd (SIRT6 protein)	% inhibition of deacetylation relative to control (SIRT6)	fold decrease in affinity for the SIRT6 protein (SIRT6 protein; naringenin vs apigenin (saturation of the C ring double bond))	breakthrough volume (SIRT6 protein; 2 μM quercetin on SIRT6-OT column)	midpoint of the breakthrough curve (SIRT6 protein; 2 μM quercetin on SIRT6-OT column, 0.05 mL/min)
O=c1c(-c2ccc(O)cc2)coc2cc(O)cc(O)c12 [genistein, Genistein]	2.5 min	–	–	–	–	–
O=c1cc(-c2ccc(O)cc2)oc2cc(O)cc(O)c12 [Apigenin]	–	1.9 µM and 1.92 µM	39.0 ± 5.9%	–	–	–
O=C1C[C@@H](c2ccc(O)cc2)Oc2cc(O)cc(O)c21 [Naringenin]	–	6.6 µM and 6.62 µM	31.0 ± 5.3%	3 fold	–	–
O=c1c(O)c(-c2ccc(O)c(O)c2)oc2cc(O)cc(O)c12 [Quercetin]	–	4.09 ± 2.26 µM	46.6 ± 2.3%	–	5.25 mL	105 min
O=c1cc(-c2ccc(O)cc2)oc2c([C@@H]3O[C@H](CO)[C@@H](O)[C@H](O)[C@H]3O)c(O)cc(O)c12 [Vitexin]	16.5 min	15.3 µM	24.9 ± 0.9%	–	–	–
O=c1c(O)c(-c2ccc(O)cc2)oc2cc(O)cc(O)c12 [Kaempferol]	–	3.88 ± 0.57 µM	48.6 ± 6.0%	–	–	–
O=c1cc(-c2ccc(O)c(O)c2)oc2cc(O)cc(O)c12 [Luteolin]	38.1 min	1.78 ± 0.64 µM	53.7 ± 17.7%	–	–	–
